Bioassay records as filed in PubChem.
Most compounds without a hit are left out; they make up all but 2.3% or so of the library.
Rpn11 inh: inhibitors of human proteasome Rpn11 | O00487 | human 26S proteasome, Ub4-pepOG fluorescence polarization; 20S core pre-blocked with epoxomicin | inhibition, % at 20 µM | 0.59% of 360,000 active | AID 588493;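 active means inhibition at 20 µM, scaled to each plate's controls, above about 33%, limit read from the data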
Target sequence (O00487 whole entry, looked up): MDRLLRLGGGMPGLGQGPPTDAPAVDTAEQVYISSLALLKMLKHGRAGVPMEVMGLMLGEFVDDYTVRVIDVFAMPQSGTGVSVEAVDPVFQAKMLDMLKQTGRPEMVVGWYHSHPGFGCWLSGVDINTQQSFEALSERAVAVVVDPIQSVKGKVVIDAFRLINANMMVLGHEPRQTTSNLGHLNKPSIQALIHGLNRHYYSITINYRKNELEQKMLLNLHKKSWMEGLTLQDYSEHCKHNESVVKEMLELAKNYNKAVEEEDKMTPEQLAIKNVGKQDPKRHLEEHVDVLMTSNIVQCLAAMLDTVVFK
SUMO1-SIM PPI: SUMO1-SIM interaction modulation; 0.33% of 360,000 active; inhibition, % at 20 µM; P63165; SUMO1 binding to a labelled peptide, TR-FRET, 1 h; in the data active means inhibition above about 37%
Target sequence (P63165 whole entry, looked up): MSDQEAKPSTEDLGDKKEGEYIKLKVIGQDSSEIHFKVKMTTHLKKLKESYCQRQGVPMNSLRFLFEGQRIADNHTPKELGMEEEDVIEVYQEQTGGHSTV
Scp-1 inhibitor: blocks human Scp-1 phosphatase activity; 0.88% of 340,000 active; Recombinant Scp1, phosphopeptide, malachite green phosphate absorbance; inhibition, % at 20 µM; Q9GZU7; AID 493091;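 active means inhibition above about 50% at 20 µM, limit read from the data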
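assay system = SCP-1 phosphatase catalytic domain, residues 76-261 | buffer or medium = 50 mM Tris acetate pH 5.5, 0.005% Tween-20, 10 mM MgCl2 | incubation = enzyme reaction 45 min at room temperature, colour 5 min, stabilisation 30 min | signal = Phosphate-binding colour reagent, absorbance read at 630 nm | measure = % inhibition at 20 µM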
LMPTP inh: blocks human LMPTP phosphatase; P24666; recombinant LMPTP-A, OMFP fluorogenic substrate, fluorescence intensity; inhibition, % at 20 µM; 0.22% of 360,000 active;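 active means compounds that cut the enzyme signal by at least half of the control window in the single-dose screen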
Target sequence (P24666 whole entry, looked up): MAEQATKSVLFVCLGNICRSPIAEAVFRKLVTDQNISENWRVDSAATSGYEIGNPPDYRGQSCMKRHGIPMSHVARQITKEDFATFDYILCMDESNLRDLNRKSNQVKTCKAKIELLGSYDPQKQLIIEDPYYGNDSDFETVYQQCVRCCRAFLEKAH
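Buffer or medium: Bis-Tris pH 6.0, DTT, detergent; Assay system: LMPTP-A enzyme; Quantity: 0.625 nM enzyme; Detection: endpoint fluorescence intensity; Times: 50 min dark incubation at room temperature; Controls: substrate-only low control, DMSO enzyme-plus-substrate high control; Doses: single 20 µM dose; Read-out: percent inhibition versus substrate-only and uninhibited controls; Reagent: 400 µM OMFP.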
STEP inh: inhibitors of human striatal-enriched phosphatase STEP; P54829; recombinant STEP, OMFP fluorogenic substrate, fluorescence; inhibition, % at 20 µM; 0.25% of 360,000 active; AID 588621;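 active means inhibition at 20 µM, scaled per plate between control wells, above about 37%, limit read from the data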
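Assay system: isolated STEP enzyme / Timing: 20 min at room temperature, dark / Doses: 20 µM, 1% DMSO / Technique: fluorescence intensity, excitation 480 nm, emission 540 nm / Reagent: fluorogenic phosphatase substrate OMFP at 25 µM final / Measure: percent inhibition scaled to no-enzyme and uninhibited-enzyme controls, plate-pattern corrected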
DNMT1 block: DNMT1 (human) enzyme inhibition. inhibition (reported as % activation of signal), % at 10 µM. 0.83% of 360,000 active. DNMT1 molecular beacon, Hinp1I cleavage, fluorescence; in the data active means inhibition above about 50%
Rpn11 inh conf: confirmation of human proteasome Rpn11 inhibitors | AID 602318 | purified human 26S proteasome, Ub4-pepOG fluorescence polarization; proteasome pretreated with epoxomicin | 29% of 1,900 active | inhibition, % at 20 µM | shares compounds with Rpn11 inh
MMP-2 counter: blocks human MMP-2, flagging nonselective RPN11 hits; shares compounds with Rpn11 inh; recombinant MMP-2, FRET peptide cleavage fluorescence; inhibition, % at 20 µM; 4% of 1,900 active;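 further: human MMP-2 activated beforehand with APMA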
Thrombin FP: thrombin (bovine) inhibition counter-screen; inhibition, % at 20 µM; AID 602333; 13% of 1,900 active; bovine thrombin cleavage of Ub4-pepOG, fluorescence polarization; shares compounds with Rpn11 inh;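 active means mean inhibition at least 40% at 20 µM, or signal 3 deviations below plate average, so some actives read negative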
Of the large screens only hits and unclear results are named; the others gave an inactive call (follow-up assays come after a bar, where shown); ! = not active in a repeat. Unless noted, no stated cut-off is given here; in the data, active means inhibition above about 40%; inactive means the rest.

COC(=O)c1ccc(NC(=O)CCN2CCN(c3ccccc3)CC2)cc1	Rpn11 inh 154 | Rpn11 inh conf inactive | MMP-2 counter inactive | Thrombin FP inactive
N#C/C(=C(/O)c1ccc2c(c1)OCO2)c1nc2cc(C(F)(F)F)ccc2s1	none
O=C(CCOc1ccccc1)NCC(c1ccco1)N1CCCCC1 (stereo unspecified)	Rpn11 inh 83 | Rpn11 inh conf inactive | MMP-2 counter inactive | Thrombin FP inactive
COc1ccc(/C=C2\SC(=S)N(CCCC(=O)Nc3ccccc3C(=O)O)C2=O)cc1OC	Rpn11 inh 47.9 | Rpn11 inh conf 88.0 | MMP-2 counter inactive | Thrombin FP 80.9
Cc1c(NS(=O)(=O)c2cc(C(=O)N(C)Cc3ccccc3)ccc2Cl)c(=O)n(-c2ccccc2)n1C	none
CN1CCN(/N=C/c2ccc(-c3ccc([N+](=O)[O-])cc3Cl)o2)CC1	Rpn11 inh 59.8 | Rpn11 inh conf inactive | MMP-2 counter inactive | Thrombin FP inactive
CCN1/C(=C/c2ccc3cc(C)ccc3[n+]2CC)Sc2cc(C)c(C)cc21	Rpn11 inh 89, LMPTP inh 65 | Rpn11 inh conf 75 | MMP-2 counter inactive | Thrombin FP 146
CCN=c1scc(-c2ccc3c(c2)NC(=O)CO3)n1N=C1CCCC1	Rpn11 inh 44.5! | Rpn11 inh conf inactive | MMP-2 counter inactive | Thrombin FP inactive
CC1(C2CC2)NC(=O)N(CC(=O)Nc2ccc(F)cc2F)C1=O (stereo unspecified)	none
Cc1ccc(Nc2nc(-c3ccc(C)cc3)c(CC(=O)O)s2)cc1	Rpn11 inh 76.4 | Rpn11 inh conf inactive | MMP-2 counter inactive | Thrombin FP inactive
c1ccc(OCCn2c(-c3ccco3)nc3ccccc32)cc1	Rpn11 inh 48.8 | Rpn11 inh conf inactive | MMP-2 counter inactive | Thrombin FP inactive
O=[N+]([O-])c1ccc(C=NNc2ccccc2)cc1	Rpn11 inh 55 | Rpn11 inh conf inactive | MMP-2 counter inactive | Thrombin FP inactive
Cc1ccc(/C=C2\SC(=S)N(c3cccnc3)C2=O)o1	none
O=C(N/N=C/c1ccc2c(c1)OCO2)c1cc2ccccc2o1	none
Cc1ccc2[nH]c(=O)c(CN(CCc3ccccc3)C(c3nnnn3Cc3ccco3)C(C)C)cc2c1 (stereo unspecified)	Rpn11 inh 57 | Rpn11 inh conf inactive | MMP-2 counter inactive | Thrombin FP inactive
CC(C)CCn1nnnc1CN1CCN(C(=O)c2ccco2)CC1	none
CC(C)C(=O)NC(=S)/C=C1/N(C)c2ccccc2C1(C)C	none (not shown: Rpn11 inh)
COc1ccc([N+](=O)[O-])cc1N(CC(=O)NCCC1=CCCCC1)S(C)(=O)=O	none
CCCc1ccc(S(=O)(=O)NCc2nnc(SC)n2C)cc1	none
COc1cc(/C=C2\SC(=Nc3ccccc3OC)NC2=O)ccc1O	Rpn11 inh 74 | Rpn11 inh conf 47 | MMP-2 counter inactive | Thrombin FP 51
CC12CCC(C/C1=N/O)C2(C)CBr (stereo unspecified)	Rpn11 inh 32.1 | Rpn11 inh conf inactive | MMP-2 counter inactive | Thrombin FP inactive
O=C1CC(NS(=O)(=O)c2ccc(F)cc2)CN1c1ccc2c(c1)OCCO2 (stereo unspecified)	none
CCN1C(=O)[C@H]2[C@@H](c3ccc(C(F)(F)F)cc3)N[C@]3(CCCN(Cc4cccn4C)C3=O)[C@H]2C1=O	none (no result: Scp-1 inhibitor)
COCC(C)NC(=O)CCSc1nc(-c2ccc(OC)cc2)cc(C(F)(F)F)n1 (stereo unspecified)	Rpn11 inh 85.8 | Rpn11 inh conf inactive | MMP-2 counter inactive | Thrombin FP inactive
CCOc1cc2[nH]c(=O)n(CCCCC(=O)NC3CCCCCC3)c(=O)c2cc1OCC	none
COCCN(C(=O)COC(=O)CCS(=O)(=O)c1ccccc1)c1c(N)n(Cc2ccccc2)c(=O)[nH]c1=O	none
COc1ccc(NS(=O)(=O)c2ccc(C)c(NC(=O)CN3C(=O)NC4(CCCC4)C3=O)c2)cc1	Rpn11 inh 83 | Rpn11 inh conf 76 | MMP-2 counter inactive | Thrombin FP inactive
O=C(O)CC1(CC(=O)Nc2ccc3c(c2)C(=O)OC3)CCCCC1	none
COc1cccc2sc(Nc3nc(-c4ccncc4)cs3)nc12	none
CC(=O)c1cccc(NS(=O)(=O)c2c(C(=O)N3CCOCC3)c(C)n(C)c2C)c1	none
CCN1C(=O)CS/C1=C(\C#N)S(=O)(=O)c1ccccc1	Rpn11 inh 42 | Rpn11 inh conf inactive | MMP-2 counter inactive | Thrombin FP inactive
COc1ccc(-c2cc(-c3ccco3)[nH]c(=O)c2C#N)cc1OC	none
COc1cc(/C=C2\SC(=S)N(NS(=O)(=O)c3ccc(C)cc3)C2=O)ccc1O	Rpn11 inh 99 | Rpn11 inh conf 83 | MMP-2 counter inactive | Thrombin FP 90
CCN(CC)c1ccc(/C=N/NC(=O)Nc2ccccc2)cc1	none
CCCCN=c1scc(-c2ccc3c(c2)NC(=O)CO3)n1N=C1CCCC1	Rpn11 inh 54.7 | Rpn11 inh conf 41.9 | MMP-2 counter inactive | Thrombin FP inactive
COCCNC(=O)c1ccc(C2SCC(=O)N2Cc2ccco2)cc1 (stereo unspecified)	none
CCCCOc1ccc(-c2nnc(-c3ccncc3)o2)cc1	none
O=C(C=Cc1ccco1)c1cc(Cl)ccc1O	none
CCN(CC)C(=O)CSc1nc2cc3c(cc2c(=O)n1Cc1ccco1)OCO3	none
CC1=CC(=C2N=C(c3ccccc3)OC2=O)C=C(C)O1	Rpn11 inh 51.1 | Rpn11 inh conf 152.4 | MMP-2 counter inactive | Thrombin FP inactive
CS(=O)(=O)N1CCN(c2ccc([N+](=O)[O-])c(NCc3ccc(Cl)cc3)c2)CC1	Rpn11 inh 44.7 | Rpn11 inh conf inactive | MMP-2 counter inactive | Thrombin FP inactive
CCCS(=O)(=O)NC(=O)C1(C)CCN(C(=O)c2ccc(C(F)(F)F)nc2C)C1 (stereo unspecified)	none (no result: Scp-1 inhibitor)
